Screening data deposited in PubChem BioAssay by several laboratories.
STAT3 inh-1: reduces IL-6 driven STAT3 reporter signal; AID 862; U3A cells, IL-6 STAT3-luciferase reporter, luminescence; host cell line lacks STAT1; inhibition, % at 5.5 µM; hit rate 0.89% among 190,000;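 active = inhibition above the mean inhibition across all screened compounds plus 3 SD, cut at about 44% in these data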;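 also: 0% = DMSO only wells and 100% = 100 µM nifuroxazide control wells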
STAT1 activator: increases IFN-gamma driven STAT1 reporter signal | NIH 3T3 STAT1-luciferase reporter, luminescence; 100% = IFN-gamma alone, no compound | activation (% of control), % at 5.5 µM | hit rate 2.6% among 200,000 | AID 932;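 active = activation above the screen-wide mean activation plus 3 SD, cut at about 130% in these data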;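 also: raw ratio to IFN-gamma control signal so 100% means no change and 0% no light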
STAT3 act: STAT3 signaling activation; hit rate 0.91% among 190,000; activation (% of control), % at 5.6 µM; U3A cells, IL-6 STAT3-luciferase reporter, luminescence; 100% = signal with IL-6 EC80 alone; AID 871;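 active = activation above the screen-wide mean of compound activation plus 3 SD, cut at about 130% in these data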;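 also: 0% = background luminescence of wells with medium and substrate only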
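Material: STAT1-lacking human U3A cells, STAT3 luciferase reporter | Benchmarks: IL-6-only wells as 100% reference | Probe or stimulus: IL-6 (33 ng/mL) | Timing: Compound 1 h, then IL-6 6 h at 37 °C | Detection: Luminescence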
APP 5'UTR act: activates APP 5'UTR luciferase reporter. hit rate 1% among 190,000. activation, % at 2 µM. AID 1276. SH-SY5Y APP 5'UTR luciferase reporter, luminescence; zero percent = DMSO vehicle wells;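 active = activation above a set limit, based on mean plus 3 SD of controls, cut at about 140% in these data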
STAT1 blocker: reduces IFN-gamma driven STAT1 reporter signal | NIH 3T3 STAT1-luciferase reporter, luminescence | AID 920 | inhibition, % at 5.5 µM | hit rate 0.35% among 200,000;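 active = inhibition above a set limit, the mean inhibition across all tested compounds plus 3 SD, cut at about 34% in these data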;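 also: 0% = IFN-gamma with DMSO and 100% = IFN-gamma with 300 µM nifuroxazide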
NF-kB expr up: raises NF-kB expression in human neuronal cells; fold change at 12.5 µM; hit rate 1.6% among 190,000; NF-kB reporter expression; hits give high values; in the data active = fold change above about 3.3
STAT3 inh-2: STAT3 inhibition, confirmation assay; shares compounds with STAT3 inh-1; U3A cells, IL-6 STAT3 luciferase reporter, luminescence; cell line lacks STAT1; inhibition, % at 5.7 µM; hit rate 45% among 1,200; AID 1265;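 active = inhibition above the hit cutoff computed for the primary STAT3 screen, cut at about 44% in these data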;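 also: 0% = IL-6 plus DMSO and 100% = IL-6 plus nifuroxazide control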
NFkB inh STAT3ct: NF-kappaB inhibition in STAT3 inhibitor counter-screen; shares compounds with STAT3 inh-1; HEK293T NF-kB luciferase reporter, TNF-alpha induced; inhibition, % at 5.7 µM; hit rate 36% among 1,200;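 active = inhibition above the mean of solvent-only control wells plus 3 SD, cutoff set per campaign, cut at about 13% in these data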;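 also: 0% = TNF-alpha with DMSO and 100% = TNF-alpha with MG high control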
STAT1 inh 2: STAT1 inhibition in STAT3 inhibitor counter-screen; inhibition, % at 5.7 µM; hit rate 27% among 1,200; shares compounds with STAT3 inh-1; NIH 3T3 STAT1-luciferase reporter, IFN-gamma induced, luminescence;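 active = inhibition above the mean plus 3 SD of solvent-only control wells, limit set per screening run, cut at about 16% in these data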;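 also: 0% = DMSO with IFN-gamma and 100% = nifuroxazide control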
* marks the source's active call; other numbers are inactive results; / = not tested or not shown. In the library only some 5.1% were active in any assay of this set; here they are far more common.

SMILES	STAT3 inh-1	STAT1 activator	STAT3 act	APP 5'UTR act	STAT1 blocker	NF-kB expr up	STAT3 inh-2	NFkB inh STAT3ct	STAT1 inh 2
Cc1ccnc(NC(=O)Nc2cccc(F)c2)c1	46.4*	138.1*	62.1	197.9*	-41.1	8.59*	-7.1	-28.1	-130.4
O=C(Nc1ccccc1)C1=C[C@H](c2ccc3c(c2)OCO3)C[C@H](OCCCCO)O1	/	120.7	/	13.8	-20.5	1.25	/	/	/
CS(=O)(=O)N(CC(=O)Nc1cc(Cl)ccc1Cl)c1ccccc1	9.6	99.5	96.8	-12.2	0.6	1.33	/	/	/
COc1ccc(/C(N)=N/OC(=O)COc2ccccc2Cl)cc1	9.1	119.6	96.0	12.3	-22.2	1.94	/	/	/
Cc1cc(/C=N/NC(=O)c2ccncc2)c(C)n1-c1ccccc1	-16.2	113.1	111.8	17.5	-13.8	1.03	/	/	/
COc1cc(OC)cc(C(=O)Nc2nnc(NC(=S)Nc3ccccc3)s2)c1	60.7*	93.7	49.8	15.1	7.1	1.16	58.9*	-14.1	-14.0
O=C1CCCN1c1ccc(S(=O)(=O)N2CCN(c3ccccc3)CC2)cc1	6.8	92.9	97.0	12.5	5.7	1.05	/	/	/
O=C(Nc1nc2ccccc2s1)C1=NN(c2ccccc2)C(=O)CC1	-12.5	110.5	108.3	2.7	-11.8	1.08	/	/	/
CCCn1c(CN(C)Cc2ccccc2)nc2c1c(=O)n(C)c(=O)n2C	46.0*	81.5	64.1	7.3	20.1	0.66	28.5	4.4	14.3
CCOc1cc(S(=O)(=O)NCc2ccncc2)ccc1Cl	84.5*	68.9	28.4	-1.6	33.9	0.91	85.4*	34.3*	26.9*
CCCN(CCC)CCCNC(=O)c1nn(-c2cccc(OC)c2)c(=O)c2ccccc12	8.4	108.0	98.7	8.2	-9.8	1.11	/	/	/
Cc1noc(C)c1CSCC(=O)N1CCN(c2ccc(F)cc2)CC1	45.8*	75.2	67.0	13.0	27.2	1.1	30.8	2.6	4.3
O=C(c1cc(-c2ccc(Cl)cc2Cl)on1)N1CCOCC1	50.3*	98.5	60.3	196.2*	1.6	1.68	22.2	-11.1	-89.3
O=C1NN(c2ccc(F)cc2)C(=O)/C1=C/c1cccs1	6.0	98.0	97.8	14.6	0.0	1.25	/	/	/
c1c2c(cc3sc(N4CCCCC4)nc13)OCO2	62.1*	90.3	53.1	206.5*	10.7	3.82*	34.0	-1.0	-55.9
COc1ccc2nc(NC(=O)CN(C)S(=O)(=O)c3cccs3)sc2c1	2.0	102.2	102.4	14.2	-2.4	1.19	/	/	/
CCN(c1ccc(NC(=O)COC(=O)c2ccc(S(=O)(=O)N3CCCC3)cc2)cc1)C(C)C	-6.4	97.0	103.9	/	3.2	0.97	/	/	/
CC(CCCC(C)(C)O)NC(=O)c1cc(COc2ccc3ncccc3c2)on1 (centres undefined)	62.6*	71.3	49.8	3.8	29.6	0.93	62.7*	21.2*	23.6*
CCc1ccc(C2=NN(CCC(=O)NC(C)CCc3ccccc3)C(=O)CC2)cc1 (centres undefined)	13.5	94.5	90.6	-5.8	5.4	1.28	/	/	/
Cc1ccc(NC(=O)CS(=O)CC(=O)N(C(C)C(=O)NC2CCCCC2)C(C)(C)C)cc1 (centres undefined)	3.2	96.4	99.2	-16.2	2.0	1.27	/	/	/
CCN(CC)c1ccc(/C=C/c2nc3ccccc3s2)cc1	66.0*	78.9	49.9	75.9	23.5	1.37	23.3	-8.1	-91.2
O=C(Nc1ccccc1)Nc1ccc(C(=O)N2CCCC2)cc1	44.9*	71.1	64.1	185.9*	30.1	3.14	23.3	-6.9	-24.2
CC(=O)c1c(C)[nH]c(C(=O)Nc2ccc3c(c2)OCCO3)c1C	12.4	138.4*	92.0	193.4*	-41.6	5.47*	/	/	/
NS(=O)(=O)c1ccc(CCNc2ncnc3sccc23)cc1	53.8*	79.6	55.5	-17.3	22.4	0.76	47.5*	12.8	23.1*
Cc1nc2ccc(NC(=O)c3cccs3)cc2c(=O)n1Cc1ccc(Cl)cc1	50.9*	96.9	59.6	-18.7	1.7	0.51	43.1	6.0	-6.5
SMILES	STAT3 inh-1	STAT1 activator	STAT3 act	APP 5'UTR act	STAT1 blocker	NF-kB expr up	STAT3 inh-2	NFkB inh STAT3ct	STAT1 inh 2
O=C(NC1CCCCCCC1)c1cc(COc2ccc3ncccc3c2)on1	79.4*	72.0	36.6	-3.9	30.0	0.68	75.1*	26.6*	17.2*
CCOC(=O)c1c(C)c(C(=O)Nc2ccc3c(c2)OCCO3)c(C)n1C	6.5	110.8	99.9	-7.3	-11.0	1.04	/	/	/
Fc1cccc(F)c1/C=C/c1ccc2ccccc2n1	56.2*	102.9	54.6	165.7*	-3.3	4.42*	6.8	23.0*	-30.3
CN(/N=C/c1ccc(O)cc1O)c1nc(-c2ccccc2)cc(-c2ccccc2)n1	11.1	103.3	90.3	-7.0	-3.7	0.76	/	/	/
CC(=O)NNc1ncnc2c1cnn2-c1ccccc1	14.4	94.0	94.5	-4.5	6.7	0.95	/	/	/
COc1cc(CC(=O)OCC(=O)Nc2sccc2C(N)=O)cc(OC)c1OC	58.2*	71.5	53.5	5.2	31.5	0.71	55.0*	12.4	21.6*
O=c1[nH]ncc(N/N=C\c2ccc(O)cc2O)c1Cl	14.9	101.1	91.3	-3.1	0.6	1.11	/	/	/
Cc1cccc(NC(=O)c2ccc([N+](=O)[O-])s2)c1C	19.4	93.2	86.0	-2.7	7.5	2.52	/	/	/
CC(C)CC1c2[nH]c3ccccc3c2CCN1C(=O)C1CCOCC1 (centres undefined)	-8.3	97.4	119.2	1.0	2.0	1.28	/	/	/
COc1cccc(C(=O)NNC2OC(CO)C(O)C2O)c1 (centres undefined)	-9.6	98.2	109.2	11.4	1.8	1	/	/	/
COc1ccc(-c2cc(=O)oc3cc(OCC(=O)c4cccc([N+](=O)[O-])c4)ccc23)cc1	0.5	99.3	101.8	-0.8	0.7	1.09	/	/	/
Cc1cc(SCC(=O)Nc2ncc(Cl)cc2Cl)nc2ccccc12	8.3	90.3	97.2	-3.9	10.7	3.21	/	/	/
Cc1ccc(S(=O)(=O)NCc2ccncc2)cc1	67.5*	78.8	44.0	-11.4	23.2	0.94	37.7	20.8*	24.7*
O=C(C(Cl)Cl)N1c2ccccc2OCC1c1ccccc1 (centres undefined)	50.2*	117.8	63.1	1.8	-19.8	0.76	33.2	9.0	-1.8
CCC(C)NC(=S)Nc1ccc(C(=O)OC)cc1 (centres undefined)	55.1*	88.4	55.6	25.7	13.1	/	52.7*	10.8	5.7
O=C1CCCN1c1ccc(S(=O)(=O)N2CCC(c3ccccc3)CC2)cc1	69.1*	96.5	45.0	2.4	3.8	1.4	55.8*	12.4	9.9
O=C(Nc1ccc(NC(=O)C2CCCCC2)cn1)c1ccco1	62.1*	140.3*	48.4	112.3	-44.0	4.62*	30.4	-23.2	-62.2
